Compound activity as filed in PubChem.
Most compounds without a hit are left out; they make up all but 3.7% or so of the library.
hERG protect: compounds protecting human hERG from proarrhythmic drug block. Q12809. CHO-hERG, FluxOR thallium flux, dofetilide IC70 present. activation (rescue from dofetilide block), less the hit threshold, % at 10 µM. 0.51% of 310,000 active. AID 1511;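 active = activation above the mean of controls blocked by dofetilide plus 5 SD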;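 note: thallium influx through hERG after potassium depolarization seen as dye fluorescence rise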
KCNQ1 act: potentiators or activators of human KCNQ1 potassium channel | P51787 | CHO-K1 KCNQ1, thallium flux FluxOR fluorescence; active compounds read high | B-score at 10 µM | 0.35% of 310,000 active | AID 2648;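 active = fluorescence ratio B-score, a plate-corrected score, at least three library SD, with initial intensity B-score within 5 SD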
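Assay system: CHO-K1 cells stably expressing KCNQ1. Medium: assay buffer for compound exposure, DMSO matched across wells. Timing: 37 °C overnight plating, 90-min dark dye load, 20-min compound pretreatment. Signal: kinetic FluxOR fluorescence, 10 s baseline plus 110 s post-stimulus.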
KCNK9 inh-1: blocks the human KCNK9 two-pore domain potassium channel; B-score at 10 µM; HEK293 KCNK9, FluxOR thallium flux fluorescence; active compounds read low; 1.2% of 310,000 active;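 active = ratio B-score over 3 SD below the library mean, with starting fluorescence within 5 SD of its mean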;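 note: negative B-score means less thallium flux so channel inhibition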
Target sequence (Q9NPC2 whole entry, looked up, the tested form may be a part): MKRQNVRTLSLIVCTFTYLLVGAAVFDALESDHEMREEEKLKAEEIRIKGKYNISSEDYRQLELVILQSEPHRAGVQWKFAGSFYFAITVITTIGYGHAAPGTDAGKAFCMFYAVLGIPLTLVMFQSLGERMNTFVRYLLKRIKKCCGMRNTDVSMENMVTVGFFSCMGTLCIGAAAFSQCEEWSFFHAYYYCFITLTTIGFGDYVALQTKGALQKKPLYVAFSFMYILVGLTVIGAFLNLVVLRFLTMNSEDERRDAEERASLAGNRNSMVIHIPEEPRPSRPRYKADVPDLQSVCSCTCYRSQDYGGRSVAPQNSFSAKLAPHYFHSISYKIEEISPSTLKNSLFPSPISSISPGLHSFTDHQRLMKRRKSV
Kir21 block: blocks the mouse Kir2.1 inward-rectifier potassium channel; P35561; HEK293-Kir2.1, FluxOR thallium flux fluorescence; active compounds read low; B-score at 10 µM; 0.85% of 310,000 active;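 active = fluorescence ratio B-score at or below minus 3 SD of library scores, with starting-brightness B-score within 2 SD, cut at about -4.2 in these data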;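 note: channel flux triggered by added potassium and thallium sulfate stimulus; B-score of peak minus minimum fluorescence over baseline after thallium stimulus; more negative B-score means stronger Kir2.1 block with less thallium influx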
KCNQ1 inh: human KCNQ1 channel inhibition. P51787. CHO-K1 KCNQ1, FluxOR thallium flux fluorescence; active compounds read high. B-score at 10 µM. 1.3% of 310,000 active;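 active = compounds whose thallium flux B-score, printed positive for inhibition, exceeds three library SD while starting fluorescence stays within three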;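 note: channel opened by potassium depolarization with thallium stimulus after 20 min compound exposure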
KCNK3 block: human KCNK3 channel inhibition, primary screen. CHO-KCNK3 thallium flux, FluxOR fluorescence; active compounds read low. 0.84% of 340,000 active. B-score at 10 µM. O14649;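 active = B-score under library mean minus 4 SD, starting fluorescence ratio at most library mean plus 5 SD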;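 note: more negative B-score means stronger inhibition of thallium flux through KCNK3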
hERG ctr: blocks human hERG, in counter-screen for Kir2.1 inhibitors. shares compounds with Kir21 block. hERG-expressing cells, thallium flux. inhibition, % at 10 µM. 20% of 320 active. AID 2236;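 note: host cells are CHO cells stably expressing hERG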
KCNK9 inh-2: selectivity of Kir2.1 inhibitors: effect on human KCNK9; shares compounds with Kir21 block; KCNK9-expressing cells, ion flux inhibition; inhibition, % at 10 µM; 5% of 320 active; AID 2329
Kir2-1 patch inh: mouse Kir2.1 inward rectifier channel inhibition. shares compounds with Kir21 block. Kir2.1 cells, automated patch-clamp current inhibition. inhibition, % at 25 µM. 71% of 320 active. AID 463252
* marks the source's active call; other numbers are inactive results; i = inactive; . = not tested or not shown. Unless noted, the rule behind the calls is not given here.

SMILES | hERG protect | KCNQ1 act | KCNK9 inh-1 | Kir21 block | KCNQ1 inh | KCNK3 block | hERG ctr | KCNK9 inh-2 | Kir2-1 patch inh
CC(C)(C)OC(=O)NCCc1nnc(SCc2ccc(Cl)cc2)o1 | -17.6 | i | i | -16.2* | i | i | i | i | 73.8%*
Cc1cc(C)c2nc(N3C(=O)C(O)=C(C(=O)c4ccco4)C3c3ccco3)sc2c1 (configuration not stated) | -5.3 | i | i | 0.25 | i | i | . | . | .
C=CCn1c(SCc2cccc(C#N)c2)nnc1-c1ccccc1O | -4.8 | i | i | -5.86* | i | i | i | i | 23.9%*
CNCCCCOc1ccccc1Cc1ccccc1 | -9.4 | i | i | -8.82* | i | . | i | i | 30.3%*
Cc1cc(S(=O)(=O)Nc2cc(C)c(O)c(C)c2)c(C)s1 | -3.3 | i | i | -6.74* | i | i | i | i | 18.3%*
Cc1ccc(NC(=O)Cc2ccc(-c3ccccc3)cc2)nc1 | -2.6 | i | i | 0.99 | i | i | . | . | .
O=C(CCc1ccc(O)cc1)NNC(=S)NCCc1ccccc1 | -7.3 | i | i | -1.12 | i | i | . | . | .
O=C1C(Cc2c[nH]c3ccccc23)NC(=S)N1Cc1ccccc1 (configuration not stated) | -11.7 | i | i | -6.42* | i | i | i | i | 12.2%*
COc1ccc(C2=NNC(c3cc(Cl)cc4c3OCOC4)C2)c(O)c1 (configuration not stated) | -11.9 | i | i | 0.05 | i | . | . | . | .
CCOC(=O)c1cc(-c2ccccc2)sc1NC(=O)C(C)C | -7.1 | i | i | -0.16 | i | i | . | . | .
NC(=O)C1=C[C@@H](C2CCCCC2)C[C@@H](OCc2ccc(CO)cc2)O1 | -9.6 | i | i | -7.7* | i | i | i | i | 25.8%*
CCN(c1cccc(C)c1)S(=O)(=O)c1ccc2c(c1)NC(=O)CS2 | -9.0 | i | i | -5.88* | i | i | i | i | i
COc1cc(OC)c(C(=O)NC23CC4CC(CC(C4)C2)C3)cc1OC | -3.6 | i | i | 0.2 | i | i | . | . | .
COc1ccc(Nc2ccnc3ccccc23)cc1 | -10.5 | i | i | -14.7* | i | i | i | i | 81.7%*
CC(=O)OC1=C(C#N)Cn2ccc3cccc1c32 | -4.9 | i | i | -6.72* | i | . | i | i | i
O=C(CN1CCN(Cc2ccc(Cl)cc2)CC1)N1CCc2ccccc21 | -4.7 | i | i | -9.49* | i | i | i | i | 16.3%*
CC(=O)c1cccc(S(=O)(=O)Nc2ccc3nc(C)sc3c2)c1 | -13.7 | i | i | -0.08 | i | i | . | . | .
O=C1CN(S(=O)(=O)c2cccc(Cl)c2Cl)c2ccccc2N1 | -7.3 | i | i | -5.71* | i | i | i | i | i
Cc1cc(C(=O)Nc2cc(C)n(Cc3ccc(Cl)cc3)n2)no1 | -6.0 | i | i | -1.21 | i | i | . | . | .
COc1cc(N(C)C)ccc1C=c1c2ccccc2n2c1cc(-c1ccccc1)[n+]2C | . | . | . | . | . | i | . | . | .
COc1ccccc1N(Cc1ccccc1)S(=O)(=O)c1cccc(C(=O)O)c1 | -4.5 | i | i | 0.53 | i | i | . | . | .
CSc1ccc(CNCC(O)c2ccccc2)cc1 (configuration not stated) | -5.5 | i | i | -6.18* | i | i | i | i | 54.1%*
CC(=O)c1ccc(S(=O)(=O)N(CC(=O)NC2CC2)Cc2ccc(F)cc2)cc1 | . | . | . | . | . | i | . | . | .
Cc1ccc(CN2CCC(c3cc(-c4cccs4)n[nH]3)CC2)cc1 | -14.1 | i | i | -13.3* | i | i | 72.0%* | i | 37.4%*
OC(CNCCc1ccccc1)c1ccccc1 (configuration not stated) | -1.3 | i | i | -9.65* | i | i | i | i | 49.8%*
SMILES | hERG protect | KCNQ1 act | KCNK9 inh-1 | Kir21 block | KCNQ1 inh | KCNK3 block | hERG ctr | KCNK9 inh-2 | Kir2-1 patch inh
CC1CCN(C(=O)CN2C(=O)NC(C)(c3ccc4ccccc4c3)C2=O)CC1 (configuration not stated) | . | . | . | . | . | i | . | . | .
CCOc1ccc(C(C)=O)cc1CSc1nnnn1-c1ccc(O)cc1 | -12.1 | i | i | -8.42* | i | i | i | i | 24.5%*
Cc1ccc2c(c1)/C(=C/c1ccccc1C)C(=O)N2 | -0.7 | i | i | 0.75 | i | i | . | . | .
COc1ccc(/C=N/NC(=O)c2ccc3c(c2)NC(=O)C(C)(C)O3)cc1OC | -5.1 | i | i | -0.04 | i | i | . | . | .
CN(C)c1nc(N)c([N+](=O)[O-])c(N2CCCCCC2)n1 | -3.1 | i | i | 1.68 | i | i | . | . | .
COC(=O)c1cc([N+](=O)[O-])c(-n2cncn2)c([N+](=O)[O-])c1 | -16.0 | i | i | -7.7* | i | i | i | i | i
CCn1c(COc2ccc(C)cc2)nnc1SCc1ccc(C#N)cc1 | -13.3 | i | i | -7.91* | i | i | i | i | 7.3%*
Cc1nc(N2CCN(Cc3ccccc3)CC2)nc2c1C(=O)CC(C)C2 (configuration not stated) | -15.3 | i | i | -7.12* | i | i | i | i | 8.9%*
Cc1cc(C(F)(F)F)n(-c2nc(C(=O)N/N=C/c3ccc(F)cc3)cs2)n1 | -13.7 | i | i | 0.26 | i | i | . | . | .
COc1ccc(S(=O)(=O)NCCSCc2cccc(C)c2)cc1Br | -1.1 | i | i | -0.85 | i | i | . | . | .
COc1cccc(OC)c1C(=O)Nc1ccc(N2CCCC2)cc1 | -4.6 | i | i | 3.03 | i | i | i | i | i
O=S(=O)(Nc1ccccc1)c1ccc(-c2cnc(C3CC3)o2)cc1 | -7.1 | i | i | -0.11 | i | i | . | . | .
Cc1ccc(NC(=O)Cn2nnc(C(=O)NCc3cccs3)c2N)cc1F | -6.2 | i | i | 0.74 | i | i | . | . | .
OC(CNCc1ccco1)Cn1c2ccccc2c2ccccc21 (configuration not stated) | -12.1 | i | i | -11.4* | i | i | 61.0%* | i | 25.3%*
CN(C)CC#CCOC(c1ccccc1)c1ccccc1 | 0.3 | i | i | -6.34* | i | i | i | i | 44.6%*
CN1CCN(CCCNC(=O)c2ccc(/C=C3\Oc4ccccc4N(Cc4ccccc4F)C3=O)cc2)CC1 | -19.7 | i | i | 0.04 | i | i | . | . | .
O=C(COc1cccc2cccnc12)N/N=C/c1ccc(O)cc1 | -8.2 | i | i | 1.86 | i | i | . | . | .
CC1(c2nnc(Cc3ccccc3)o2)CC(c2ccc(OC(F)(F)F)cc2)=NO1 (configuration not stated) | -10.3 | i | i | -0.34 | i | i | . | . | .
